According to ChEMBL document CHEMBL1125084, “Synthesis and evaluation of a series of aryl[e]fused pyrazolo[4,3-c]pyridines with potential anxiolytic activity” (J Med Chem, 1990):
Activity calls are given as the source filed them.

Columns and labels:
[1] = molecular target: GABA-A receptor; anion channel; experiment: Displacement of [3H]flunitrazepam from GABA-A Benzodiazepine receptor of rat brain membranes; assay type: cell membranes, Membrane
Method in brief: (§1)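 Well-washed, frozen rat whole brain membranes incubated with 0.5 nM [3H]flunitrazepam; nonspecific binding defined with 10 µM clonazepam. IC50 from log concentration vs percent inhibition curves, Ki via Cheng-Prusoff; triplicate determinations.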

Mus musculus [2] = experiment: Percentage change in seizure threshold by anti-pentylenetetrazole test in mouse at a dose of 30 mg/Kg administered perorally; Inactive; assay type: functional, organism-based
Rattus norvegicus [3] = organism: Rattus norvegicus; experiment: Evaluated for shock induced suppression of drinking by rat vogel test and number of shocks taken were reported; assay type: functional
Method in brief: (§2)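 Rats deprived of water, allowed 4 h drinking, then withdrawn overnight. On test day, free drinking for 30 s, then a mild footshock (0.225 mA, 0.5 s) for every 5 s of accumulated drinking in a 3 min session. Count of shocks taken recorded. Drug given ip to groups of 6-12 rats 30 min before testing; vehicle 1% methyl cellulose in 0.5% saline.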

Mus musculus [4] = experiment: Percent of mice not grasping wire at a dose of 30 mg/Kg administered intraperitoneally in horizontal wire test; Inactive; assay type: functional, organism-based
Mus musculus [5] = experiment: Percentage change in seizure threshold by pentylenetetrazole infusion method in mouse at a dose of 100 mg/Kg administered perorally; assay type: functional
Mus musculus [6] = experiment: Percentage change in seizure threshold by anti-pentylenetetrazole test in mouse at a dose of 100 mg/Kg administered perorally; Inactive; assay type: functional, organism-based
Mus musculus [7] = experiment: Percentage change in seizure threshold by anti-pentylenetetrazole test in mouse at a dose of 30 mg/Kg administered perorally; assay type: functional
[8] = tested on: GABA-A receptor; anion channel; experiment: Displacement of [3H]flunitrazepam from GABA-A Benzodiazepine receptor of rat brain membranes (insoluble); assay type: cell membranes, Membrane; method in brief: as §1
Mus musculus [9] = experiment: Percentage change in seizure threshold by pentylenetetrazole infusion method in mouse at a dose of 30 mg/Kg administered perorally; Inactive; assay type: functional, organism-based
[10] = tested on: GABA-A receptor; anion channel; experiment: Displacement of [3H]flunitrazepam from GABA-A Benzodiazepine receptor of rat brain membranes (Insoluble); assay type: cell membranes, Membrane; method in brief: as §1
Mus musculus [11] = experiment: Percent of mice not grasping wire at a dose of 30 mg/Kg administered intraperitoneally in horizontal wire test; assay type: functional
Rattus norvegicus [12] = experiment: Compound was administered at a dose of 20 mg/Kg intraperitoneally and was evaluated for shock induced suppression of drinking by rat vogel test and number of shocks taken were reported; Inactive; assay type: functional, organism-based; method in brief: as §2
Mus musculus [13] = experiment: Percent of mice not grasping wire at a dose of 300 mg/Kg administered intraperitoneally in horizontal wire test; assay type: functional
Mus musculus [14] = experiment: Effective dose required for the percentage change in seizure threshold by anti-pentylenetetrazole test in mouse when administered perorally; assay type: functional; conditions: po
Method in brief: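 Male CD-1 mice (18-24 g), groups of 10, dosed orally 60 min before testing. Lightly restrained mice received PTZ (8 mg/mL) by tail-vein infusion at 0.5 mL/min. Time to tonic hindlimb extension was converted to a PTZ threshold dose (mg/kg). Effect was expressed as % change in seizure threshold versus controls, with a two-tailed Student's t test.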

Rattus norvegicus [15] = experiment: Compound was administered at a dose of 10 mg/Kg intraperitoneally and was evaluated for shock induced suppression of drinking by rat vogel test and number of shocks taken were reported; assay type: functional; method in brief: as §2
Mus musculus [16] = experiment: Compound was evaluated for horizontal wire test and percent of mice not grasping wire, it was administered intraperitoneally; conditions: ip
Mus musculus [17] = experiment: Compound was evaluated for horizontal wire test and percent of mice not grasping wire, it was administered perorally; conditions: po
Rattus norvegicus [18] = experiment: Compound was administered at a dose of 2.5 mg/Kg intraperitoneally and was evaluated for shock induced suppression of drinking by rat vogel test and number of shocks taken were reported; assay type: functional
Method in brief: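 Rats had water for a 4-h period, then water was withdrawn overnight. On test day, after 30 s of free drinking, a 0.225 mA footshock lasting 0.5 s was given for every 5 s of accumulated drinking in a 3-min session. Drug was given ip to groups of 6-12 rats 30 min before testing. Vehicle controls received 1% methyl cellulose in 0.5% saline. Read-out was the number of shocks taken.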

Mus musculus [19] = experiment: Percentage change in seizure threshold by pentylenetetrazole infusion method in mouse at a dose of 30 mg/Kg administered perorally; assay type: functional

## Cn1ncc2cc3c(cc21)ncc1c(=O)n(-c2ccc(Cl)cc2)[nH]c13
[1]
  Ki: 0.014 µM
Mus musculus [2]
  Change: inactive
Rattus norvegicus [3]
  No. of shocks: 9

## Cn1cc2c(ccc3ncc4c(=O)n(-c5ccc(Cl)cc5)[nH]c4c32)n1
[1]
  Ki: 0.00046 µM
Mus musculus [4]
  Activity: inactive
Mus musculus [2]
  Change: inactive
Rattus norvegicus [3]
  No. of shocks: 5.7

## Cn1ncc2ccc3ncc4c(=O)n(-c5ccc(Cl)cc5)[nH]c4c3c21
[1]
  Ki: 0.012 µM
Mus musculus [4]
  Activity: inactive
Mus musculus [2]
  Change: inactive
Rattus norvegicus [3]
  No. of shocks: 13

## Cc1nc2ccsc2c2[nH]n(-c3ccc(Cl)cc3)c(=O)c12
[1]
  Ki: 1 µM
Mus musculus [5]
  Change: 57%
Rattus norvegicus [3]
  No. of shocks: 6.1

## O=c1c2cnc3ccsc3c2[nH]n1-c1ccc(Cl)cc1
[1]
  Ki: 0.00046 µM
Mus musculus [4]
  Activity: inactive
Mus musculus [6]
  Change: inactive
Rattus norvegicus [3]
  No. of shocks: 14

## Cn1ncc2c3c(ccc21)ncc1c(=O)n(-c2ccc(Cl)cc2)[nH]c13
[1]
  Ki: 0.0024 µM
Mus musculus [4]
  Activity: inactive
Mus musculus [7]
  Change: 37%
Rattus norvegicus [3]
  No. of shocks: 13

## Cn1cc2ccc3ncc4c(=O)n(-c5ccc(Cl)cc5)[nH]c4c3c2n1
[1]
  Ki: 0.00029 µM
Mus musculus [4]
  Activity: inactive
Rattus norvegicus [3]
  No. of shocks: 7

## Clc1ccc(-n2nc3c(cnc4ccsc43)c2Cl)cc1
[8]
  Ki: Insoluble
Mus musculus [9]
  Change: inactive
Rattus norvegicus [3]
  No. of shocks: 13.7

## Cn1cc2c(=O)n(-c3ccc(Cl)cc3)nc-2c2sccc21
Mus musculus [4]
  Activity: inactive
Mus musculus [9]
  Change: inactive
Rattus norvegicus [3]
  No. of shocks: 16.8
[10]
  Ki: Insoluble

## Cn1c2ccccc2c2ncc3c(=O)n(-c4ccc(Cl)cc4)[nH]c3c21
[8]
  Ki: Insoluble
Mus musculus [11]
  Activity: 25%
Rattus norvegicus [3]
  No. of shocks: 10

## Cn1c2c(cnc3ccsc32)c(=O)n1-c1ccc(Cl)cc1
[1]
  Ki: 2.6 µM
Mus musculus [9]
  Change: inactive
Rattus norvegicus [3]
  No. of shocks: 8.6

## Cc1ccc2c(ncc3c(=O)n(-c4ccc(Cl)cc4)[nH]c32)n1
[1]
  Ki: 11 µM
Mus musculus [6]
  Change: inactive
Rattus norvegicus [12]
  No. of shocks: inactive

## Oc1c2cnc3cscc3c2nn1-c1ccc(Cl)cc1
[1]
  Ki: 0.00032 µM
Mus musculus [4]
  Activity: inactive
Mus musculus [7]
  Change: 47%
Rattus norvegicus [3]
  No. of shocks: 17

## Cc1[nH]sc2ncc3c(=O)n(-c4ccc(Cl)cc4)nc3c12
[1]
  Ki: 0.099 µM
Mus musculus [4]
  Activity: inactive
Mus musculus [5]
  Change: 48%
Rattus norvegicus [3]
  No. of shocks: 11.9

## O=c1c2cnc3c4ccccc4sc3c2[nH]n1-c1ccc(Cl)cc1
[1]
  Ki: 0.81 µM
Mus musculus [4]
  Activity: inactive
Mus musculus [9]
  Change: inactive
Rattus norvegicus [3]
  No. of shocks: 14.1

## CCc1cc2c(ncc3c(=O)n(-c4ccc(Cl)cc4)[nH]c32)s1
[1]
  Ki: 0.0018 µM
Mus musculus [4]
  Activity: inactive
Mus musculus [9]
  Change: inactive
Rattus norvegicus [3]
  No. of shocks: 14.4

## Cn1cnc2c3c(ccc21)ncc1c(=O)n(-c2ccc(Cl)cc2)[nH]c13
[1]
  Ki: 0.0018 µM
Mus musculus [4]
  Activity: inactive
Rattus norvegicus [3]
  No. of shocks: 12

## O=C1C2C=Nc3ccccc3C2=NN1c1ccc(Cl)cc1 (centres undefined) [CGS-9896]
[1]
  Ki: 0.00035 µM
Mus musculus [13]
  Activity: 30%
Mus musculus [14]
  ED50: 3.5 mg/kg
Rattus norvegicus [15]
  No. of shocks: 12.7

## CN1C(=O)CN=C(c2ccccc2)c2cc(Cl)ccc21 [DIAZEPAM]
Mus musculus [14]
  ED50: 1.5 mg/kg
Mus musculus [16]
  ED50: 3.1 mg/kg
Mus musculus [17]
  ED50: 3.8 mg/kg
Rattus norvegicus [18]
  No. of shocks: 21.2

## COc1c2cnc3ccsc3c2nn1-c1ccc(Cl)cc1
Mus musculus [9]
  Change: inactive
Rattus norvegicus [3]
  No. of shocks: 13.4
[10]
  Ki: Insoluble

## O=c1c2c(-c3ccccc3)nc3ccsc3c2[nH]n1-c1ccc(Cl)cc1
[1]
  Ki: > 1000 µM
Mus musculus [19]
  Change: 18%
Rattus norvegicus [3]
  No. of shocks: 6.7
